Screening results: PubChem, several laboratories
Shown are actives, neighbours in structure and some others; about 2% of the full set was active somewhere.
CAL PDZ FP-1: CAL PDZ peptide-binding inhibitors, primary screen, biochemical, fluorescence polarization, Cer-tagged CAL PDZ, HTS; Golgi-associated PDZ and coiled-coil motif-containing protein (Homo sapiens), Q9HD26; purified CAL PDZ, TMR-peptide fluorescence polarization, 1 h; inhibition, % at 20 µM; 330,000 compounds, 0.02% hits;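 active = highest replicate inhibition of at least 40%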;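 also: plate controls were DMSO neutral control wells for no effect and unlabeled competitor peptide control wells for full effect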
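Read-out basis: mP drop reported as inhibition | Assay system: Tagged CAL PDZ protein CerCALP, purified | Benchmarks: Unlabelled peptide for full inhibition, DMSO wells as neutral | Schedule: 1 h incubation at room temperature before polarization reading | Buffer or medium: Sodium phosphate/NaCl buffer pH 7.4 with TCEP, IgG, Thesit | Doses: Single point, 20 µM | Measured by: Fluorescence polarization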
dFosB act-1: activators of delta FosB homodimer, primary screen, biochemical, fluorescence polarization, TAMRA-CDK5 oligo, single point. 340,000 compounds, 0.99% hits. AID 493131, 2011. purified delta FosB; percent of positive-control signal above neutral wells. activation, % at 25 µM. Protein FosB (Mus musculus), P13346;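 active = mean activation above about 17%, with every replicate also reaching it, limit read from the data, passing the limit was not always enough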
Target sequence (P13346 whole entry, looked up): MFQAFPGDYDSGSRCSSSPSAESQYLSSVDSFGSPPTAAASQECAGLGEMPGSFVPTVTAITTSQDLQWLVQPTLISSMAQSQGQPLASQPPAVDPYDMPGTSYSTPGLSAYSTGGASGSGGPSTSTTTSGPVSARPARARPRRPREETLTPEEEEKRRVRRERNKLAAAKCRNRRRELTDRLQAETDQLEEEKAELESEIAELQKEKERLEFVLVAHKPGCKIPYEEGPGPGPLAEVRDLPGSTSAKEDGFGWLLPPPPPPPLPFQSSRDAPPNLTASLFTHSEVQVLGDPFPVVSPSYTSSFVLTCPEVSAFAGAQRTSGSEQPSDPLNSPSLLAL
PKA-R1A act: activators of PKA-R1A holoenzyme, primary screen, biochemical, fluorescence polarization, Cy5-IP20, bovine R1A, mouse PKAc | 340,000 compounds, 0.083% hits | cAMP-dependent protein kinase type I-alpha regulatory subunit (Bos taurus) + … | activation, % at 11.4 µM | PKA-R1A dissociation; scaled: DMSO 0%, 113 µM cGMP 100%;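 active = percent activation above the mean of all tested compounds plus 3 SD, cut at about 19% in these data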;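 also: higher means more PKAc released from R1A so a rise in polarization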
NTR1 agonist: agonists of human NTR1, primary screen, imaging, U2OS cells, beta-arrestin-GFP, high content; NTR1-U2OS beta-arrestin-GFP spot imaging, agonist mode; activation, % at 20 µM; 330,000 compounds, 0.17% hits; AID 493036, 2011;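 active = activation at or above 40% of the spot to cytoplasm intensity ratio, with at least 20 cells analyzed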;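 also: 0% = DMSO without peptide and 100% = 100 nM NTR1 peptide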
PKA-R2B act: activators of PKA-R2B holoenzyme, primary screen, biochemical, fluorescence polarization, Cy5-IP20, human. PKA-R2B holoenzyme dissociation; R2B truncated from residue 108, S112A mutant; 0% DMSO only, 100% 113 µM cGMP. cAMP-dependent protein kinase catalytic subunit beta (Homo sapiens) + cAMP-dependent …. 340,000 compounds, 0.079% hits. activation, % at 11.4 µM. AID 504700, 2011;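 active = activation above a cutoff set at the mean over all compounds plus 3 SD, cut at about 18% in these data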;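 also: higher means more holoenzyme dissociation and a rise in polarization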
CAL PDZ FP-2: untagged CAL PDZ binding inhibitors, primary screen, biochemical, fluorescence polarization, HTS; purified CAL PDZ, TMR-peptide fluorescence polarization, 1 h; inhibition, % at 24.9 µM; 300,000 compounds, 0.92% hits; AID 602252, 2012;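 active = mean inhibition of at least 30% with at least half of replicates also reaching 30%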;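 also: 0% = DMSO neutral control and 100% = excess unlabeled competitor peptide PRC23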
dFosB act-2: activators of mouse delta FosB DNA binding, confirmation, biochemical, fluorescence polarization, TAMRA-CDK5 oligo, cherry-picked samples | shares compounds with dFosB act-1 | activation, % at 24.9 µM | purified delta FosB; normalised: neutral wells 0, positive control 100 | 2,400 tested, under 10 active;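 active = highest replicate activation at or above 34% and every replicate reaching that threshold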;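 also: higher polarization means more probe DNA bound by delta FosB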
Active calls of the source: *; ? = inconclusive; · = not tested or not shown.

SMILES	CAL PDZ FP-1	dFosB act-1	PKA-R1A act	NTR1 agonist	PKA-R2B act	CAL PDZ FP-2	dFosB act-2
COc1ccc(NC(=O)CSc2nc(N)c(C#N)cc2C#N)cc1	-1	-2	-9	0	-2	-4	·
CC(C)c1nc(SCC(=O)Nc2ccc3c(c2)OCCO3)c2c(=O)n(C)c(=O)n(C)c2n1	-1	24*	-1	2	-8	·	8
O=C(NCCC1CCCCN1S(=O)(=O)c1cccs1)C(=O)Nc1ccc(F)cc1 (centres undefined)	-1	4	-3	1	2	-1	·
COc1cccc(OC)c1C(=O)Nc1ccc(C(=O)c2ccncc2)cc1	-1	0	6	1	0	-2	·
COc1ccc(C(=O)Cn2cc[n+](C)c2)cc1	·	-3	5	0	13	0	·
COc1ccc(NS(=O)(=O)c2cccc(NC(=O)COc3ccccc3[N+](=O)[O-])c2)cc1	0	25*	-5	12	-7	-1	1
COc1ccc([N+](=O)[O-])cc1NC(=O)c1ccc(Br)s1	0	59*	-1	4	3	3	4
COc1ccc(CN2C(=O)c3ccccc3C2=O)cc1C(=O)Nc1ccccc1N1CCOCC1	-1	2	-4	0	-20	4	·
Cc1ccc(S(=O)(=O)N2C[C@@H](C)[C@]3(C2)[C@H](O)[C@H](OC(=O)NCc2ccccc2F)C[C@H]2C(=O)N(c4ccccc4)C(=O)[C@H]23)cc1	·	·	6	·	-4	·	·
Cc1cc(C)c2sc(N(CCN(C)C)C(=O)c3ccc4ccccc4c3)nc2c1	-2	39*	-12	5	-6	-6	6
CC(=O)Nc1ccc(NC(=O)CSc2nc(N)c(NC(=O)c3ccccc3F)c(=O)[nH]2)cc1	-2	17*	-10	0	-5	-1	-1
C=CC(=O)Nc1cccc(CN2C(=O)N(c3cc(OC)cc(OC)c3)Cc3cnc(NCCCCN(CC)CC)nc32)c1	-1	36*	0	·	1	-6	?
O=C(CNc1ccc2ccccc2c1)N/N=C/c1ccc([N+](=O)[O-])o1	-2	31*	-5	3	-7	-2	4
Cc1c(Cl)cccc1NC(=O)CNC(=O)C1CCN(C(=O)Nc2ccccc2)CC1	-4	24*	3	-1	-2	-1	2
O=C(CSc1nnc(NC(=O)c2ccco2)s1)Nc1ccc(F)cc1F	-2	20*	3	3	6	6	1
COc1ccccc1NC(=O)/C(=C\c1cccnc1)NC(=O)c1ccccc1	-1	-8	-7	-2	-14	-1	·
COc1ccc(-c2cc(C(=O)Nc3ccc(C)cc3)no2)cc1	-2	-1	-3	1	-2	1	·
Cc1noc(C)c1COc1ccc(C(=O)NCCc2ccc(F)cc2)cc1	0	-10	-5	0	0	·	·
CS(=O)(=O)N(CC(=O)Nc1c(F)cccc1F)c1ccc(C23CC4CC(CC(C4)C2)C3)cc1	-3	54*	4	8	-5	-2	-6
Cc1csc(CN(C)C(=O)CC2C(=O)NCCN2Cc2ccc(F)c(F)c2)n1 (centres undefined)	-1	-10	6	0	-10	-5	·
Cc1cccc(NC(=O)CCc2nc3sc4c(c3c(=O)[nH]2)CCCC4)c1	-2	20*	-1	8	-1	-3	3
